Experimental data as given in ChEMBL document CHEMBL4513216, “Probing the Open Global Health Chemical Diversity Library for Multistage-Active Starting Points for Next-Generation Antimalarials” (ACS Infect Dis, 2020).

Experiment: Toxicity liver stage against HepG2, at 10uM
Type: cell-based
Design: test concentration 10 uM, cell line HepG2-A16-CD81EGFP
Settings: human, HepG2-A16-CD81EGFP cells; read-out: INHIBITION
How it was run: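 Uninfected HepG2-A16-CD81EGFP cells, 3 × 10^3 per well, 1536-well, plated on prespotted compound at 10 μM final, parasite-free screening media added to match infected plates; puromycin 10 μM positive, DMSO 0.5% negative; run in parallel with 48 h PbLuc assay at 37 °C, 5% CO2; viability by CellTiter-Glo luminescence, normalized to controls.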

Structure (SMILES)	cytotoxicity at 10 µM [%]
Cc1cc2ncn(C(=O)N3CCCCC3)c2cc1C	10.3
COCCN1C[C@H]2CN(C(=O)NCc3ccccc3)CCN2C1=O	2.08
O=C1CO[C@H](c2ccc(NS(=O)(=O)c3ccccc3)cc2)[C@@H](CO)N1	2.17
c1cnc2c(c1)nc1n2[C@@H](CNC2CCOCC2)COC1	-4.8
c1cn2c(n1)CO[C@@H](CNCc1ccc3c(c1)OCO3)C2	2
CC(=O)N1C[C@@H](F)[C@@H](OCc2nc3ccccc3o2)C1	-1.34
O=C(O)Cn1ccc(=O)c2ccccc21	-9.24
Cc1nn(C)cc1-c1nn2c(C(F)(F)F)nnc2s1	2.48
CSCCC(Nc1nc(C)cc(C)n1)C(=O)NC1CC1 (stereo not given)	-15.3
O=C(NCCc1ccccn1)c1n[nH]c2c1CCC2	-3.81
CC(C)CNC(=O)N1C[C@@H]2CCCN[C@@H]2C1	5
CC(=O)N1CCC2(C1)CN(S(=O)(=O)c1ccccc1)C2	3.82
Cc1cnc(CNC(=O)C[C@@H]2COC[C@H]3CN(C4CCC4)C[C@@H]23)cn1	-10.6
O=C1NCCO[C@H]2CN(C(=O)CCc3ccccc3Cl)CC[C@@H]12	1.96
O=c1ccc2c(n1Cc1ccncc1)CCN(C1CCOC1)CC2 (stereo not given)	-1.31
COCC1CN(CC2CCOCC2)Cc2cn(CC3CCCC3)nc21 (stereo not given)	5.19
CNC(=O)[C@@]12CCC3(CCNCC3)[C@@H]1CN(S(C)(=O)=O)C2	-2.86
CO[C@@H]1CC[C@H]2[C@H]1OCCN2S(=O)(=O)C1CC1	2.6
Cc1ncnc2c1CCN(C(=O)c1ccoc1)CC2	6.73
Cc1sc(NC(=O)CN(C)S(C)(=O)=O)c(C#N)c1C	4.7
CC1CCN(C(=O)c2ccn(COc3ccccc3)n2)CC1	-0.107
Cn1cc(Br)c(C(=O)NCCn2cc(Br)cn2)n1	-13.3
COC(=O)c1c(Cl)c(C)nc2onc(C)c12	-0.895
COc1ccc(CNC(=O)c2nn(C)c3c2CS(=O)(=O)CC3)cc1OC	8.09
CN(C)C(=O)CNC(=O)CCn1ncc2c(Cl)cccc21	-4.84
CS(=O)(=O)c1cnc(N2CCCC2)nc1C1CCN(C(=O)C2CC2)CC1	1.45
O=C(c1cscn1)N1CCc2[nH]nc(Nc3ccccc3)c2C1	7.82
CC(C)(NC(=O)Cc1ccccc1F)C(=O)O	3.13

Structure (SMILES)	cytotoxicity at 10 µM [%]
CC(=O)N1CCOC(c2c(C(=O)NCCN(C)C)sc3ccccc23)C1 (stereo not given)	-1.19
CC(C)NC(=O)C1CCc2nnc(C(C)(C)C)n21 (stereo not given)	2.74
Cc1cc(C)c(CNC(=O)NC2CCN(C(=O)C(C)C)CC2)c(C)c1	9.46
Cc1cccc(NC(=O)N2CCC(CO)(Nc3ccccc3)CC2)c1	0.045
CC(C)(CO)N1CCN(S(=O)(=O)CCCF)CC1	-4.3
CC(C#N)CNC(=O)Nc1ccc(Br)cc1 (stereo not given)	1.44
CCOc1ccc(NCc2cnc(N3CCN(C)CC3)nc2)cn1	-0.512
O=C(NCCN1CCCCCC1=O)Nc1cccnc1-n1cccn1	-1.73
CCC(NC(=O)c1ccc(COC)o1)c1nc(C(F)(F)F)cs1 (stereo not given)	2.91
CNC(=O)CN1CCC(CN(C)Cc2ccc(C)cc2C)CC1	4
NC(=O)CN1CCc2c(Br)ccc(F)c2C1	0.892
CC(C)Oc1cccc(CN(C)C(=O)Nc2cccn(C)c2=O)c1	-6.13
COC(=O)CCN(CC1CCCO1)C(=O)CCc1ccc(OC)cc1 (stereo not given)	7.39
CN(C)c1ccc(C(=O)Nc2ccn(CC(N)=O)n2)cn1	-5.75
O=C(CNC(=O)c1ccccc1I)NCc1ccccc1F	1.16
Cc1ccccc1C(NC(=O)NCC1(O)CCC1)C1CC1 (stereo not given)	-3.03
CC(=O)NC1(C(=O)N2CCCN(c3cccnn3)CC2)CCCCC1	8.15
Cc1nc(CN2CCN(C(=O)C(C(C)C)n3cncn3)CC2)cs1 (stereo not given)	-1.29
COc1ccc(OCCN(C)C(=O)c2ccc(OC)cc2O)cc1	-143
N#Cc1cccnc1NCc1ccc(S(=O)(=O)NC2CC2)cc1	6.25
O=S(=O)(Nc1cn[nH]c1)c1ccc(Br)c(F)c1	0.462
NC(=O)CCN1C(=O)CC(Cc2ccc(F)cc2)C1=O (stereo not given)	-4.89
CC(CNC(=O)c1c[nH]nn1)Oc1cccc(Br)c1 (stereo not given)	-10.3
N#CC(NC(=O)CCC(=O)NC1CCCC1)c1ccc(F)cc1F (stereo not given)	6.75
OCC(O)CSCc1ccc(F)cc1Cl (stereo not given)	-138
Cc1cnn(-c2ccc(C(=O)N3CCN(C)CC3C)cc2)c1 (stereo not given)	5.16
CCOc1ccc(C(F)(F)F)cc1NC(=O)NCc1noc(C)n1	-5.1
